High-throughput results (PubChem)
MDM2 E3 inh – inhibitors of human Mdm2 E3 ubiquitin ligase | Q00987 | cell-based MDM2 ubiquitination luciferase reporter, 2 h; 0 = plate control, 100 = twice control, blank-subtracted | signal enhancement, % at 5 µM | 210,000 compounds, 0.11% hits;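 active = signal enhancement of 30% or more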;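 also: luminescence tracks abundance of the self-degrading MDM2-luciferase fusion protein; higher signal means inhibition of MDM2 E3 ligase activity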
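test system = mammalian cells stably expressing self-ubiquitinating, self-degrading MDM2 E3–luciferase fusion | quantity = 2000 cells/well | incubation = cell settling 4 h, compound treatment 2 h, both 37 °C | signal = luminescence with SteadyLite reagent, 15 min at room temperature | evaluation = % enhancement relative to plate controls after blank subtraction | benchmarks = plate controls and plate blanks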
Cl transport mod – modulates chloride dependent transport by human KCC2; Q9H2X9; KCC2 cells, thallium flux FluoZin-2 fluorescence; B-score of Tl+ flux slope (higher = more flux/activation; lower = inhibition) at 10 µM; 190,000 compounds, 2.2% hits; AID 1456;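 active = thallium flux slope and its plate-corrected score both differing from the plate sample mean at a set confidence after two filtering rounds, in either direction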;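 also: slope of fluorescence scaled to starting intensity during 10 to 20 s after thallium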
PKD1 kinase inh – PKD1 (human) kinase inhibition; inhibition, % (no concentration beside the values); AID 797; PKD1 kinase fluorescence polarization assay; 200,000 compounds, 0.056% hits; Q15139; in the data active = inhibition above about 50%
p97 inhibitor – human p97 ATPase inhibition; P55072; recombinant p97 ATPase, Kinase-Glo ATP luminescence, 3 h; inhibition, % at 8 µM; 220,000 compounds, 0.42% hits; in the data active = inhibition above about 15%;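 also: 0% = DMSO vehicle and 100% = wells lacking enzyme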
Target sequence (P55072 whole entry, looked up): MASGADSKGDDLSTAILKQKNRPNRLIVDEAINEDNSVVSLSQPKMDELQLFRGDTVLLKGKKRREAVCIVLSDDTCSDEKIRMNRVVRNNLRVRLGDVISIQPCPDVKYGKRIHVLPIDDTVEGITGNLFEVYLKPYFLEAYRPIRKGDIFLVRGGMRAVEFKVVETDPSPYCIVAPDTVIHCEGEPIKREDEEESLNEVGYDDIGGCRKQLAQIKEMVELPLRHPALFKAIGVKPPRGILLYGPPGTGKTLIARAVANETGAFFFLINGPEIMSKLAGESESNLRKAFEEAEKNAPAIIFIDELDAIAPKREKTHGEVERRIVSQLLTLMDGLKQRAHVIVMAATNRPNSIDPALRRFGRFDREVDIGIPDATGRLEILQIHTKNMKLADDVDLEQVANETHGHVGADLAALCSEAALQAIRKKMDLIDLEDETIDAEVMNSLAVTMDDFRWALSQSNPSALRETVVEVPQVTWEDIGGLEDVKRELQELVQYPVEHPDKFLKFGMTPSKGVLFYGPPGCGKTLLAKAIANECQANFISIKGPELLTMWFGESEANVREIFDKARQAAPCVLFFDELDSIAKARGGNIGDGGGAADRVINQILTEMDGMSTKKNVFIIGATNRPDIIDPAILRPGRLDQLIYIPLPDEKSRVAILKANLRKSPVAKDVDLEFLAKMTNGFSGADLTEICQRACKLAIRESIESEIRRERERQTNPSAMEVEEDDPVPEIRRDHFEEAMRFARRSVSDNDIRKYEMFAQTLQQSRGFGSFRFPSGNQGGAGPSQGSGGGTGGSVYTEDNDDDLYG
ROMK mod – human ROMK K+ channel modulation, primary screen; P48048; Tet-inducible ROMK, thallium flux fluorescence; actives lie on both sides; B-score at 10 µM; 130,000 compounds, 2% hits; AID 1918;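 active = signal ratio slope over the read window, or its plate-corrected B-score, at least 3 SD from the plate mean, either direction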;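 also: B-score of the F/F0 ratio slope over 7 to 12 s after thallium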
DTT redox prof – compounds producing H2O2 with reducing agent – biochemical, NIH compound library profiling, artefact control for MLSCN library redox annotation, primary screen. DTT-dependent redox cycling H2O2, phenol red/HRP absorbance; 100% = 100 µM peroxide control, 0% = buffer. activation, % at 10 µM. 200,000 compounds, 0.03% hits. AID 878;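 active = activation of at least 50% relative to the plate's high and low controls in the primary single-dose screen; inactive = activation below 50%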;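 also: compound incubated with DTT at 0.8 mM final as the reducing agent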
KCC2 secondary – confirmation of human KCC2 transport modulators; AID 1713; HEK293-KCC2, thallium flux, FluoZin2 fluorescence; hits give high values; 3,700 compounds, 15% hits; normalised thallium flux (F/F0 slope) at 10 µM; shares compounds with Cl transport mod;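 active = thallium flux slope above the same plate's solvent-only control mean plus 3 SD; inconclusive = the two replicate wells disagree; inactive = no significant difference from solvent-only control wells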
KCC2 bumet counter – thallium flux despite bumetanide block in KCC2 cells, secondary assay 3; shares compounds with Cl transport mod; HEK293-KCC2 + bumetanide/ouabain, thallium flux FluoZin2; hits give high values; normalized thallium flux at 10 µM; 3,700 compounds, 49% hits; AID 1714;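 active = thallium entry rate above the same plate's blocked-transporter control wells by more than 3 SD; inconclusive = the two repeat wells disagree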;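 also: raw slope of fluorescence over initial fluorescence between 10 and 20 s after thallium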
KCC2 sec2 – KCC2 (human) modulation, second secondary assay | shares compounds with Cl transport mod | HEK293-KCC2, thallium flux FluoZin2 fluorescence; actives lie on both sides; F/F0 rise rate, 10–20 s post-thallium | normalized thallium flux at 10 µM | 3,700 compounds, 23% hits | AID 1715;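 active = thallium flux slope more than 3 SD above or below the plate's solvent-only control mean, mostly below; inconclusive = the two repeat wells disagreed; inactive = no significant shift from solvent-only controls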;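 also: raw slope with 0.1% DMSO as baseline and bumetanide as block control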
HEK293 Tl flux – acts in parental HEK cells, KCC2 counter-screen; shares compounds with Cl transport mod; HEK293 parental cells, thallium flux FluoZin2, ouabain; baseline-ratio fluorescence slope, 10–20 s after thallium; thallium flux rate (normalised fluorescence) at 10 µM; 3,700 compounds, 46% hits; AID 1716;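 active = thallium flux rate significantly above the same plate's solvent-only control wells, beyond their mean plus 3 SD; inconclusive = the two replicate wells gave conflicting results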
KCC2 ouabain – KCC2 (human) modulation, ouabain retest; shares compounds with Cl transport mod; raw Tl+ flux slope (below DMSO = inhibition, above = activation) at 10 µM; 3,700 compounds, 48% hits; AID 1717; HEK293-KCC2, thallium flux FluoZin2 fluorescence; bidirectional: low = inhibitor, high = activator;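 active = thallium flux slope beyond 3 SD from same-plate DMSO control mean in most replicates, usually higher, sometimes lower; inconclusive = repeat tests gave conflicting results; inactive = no significant difference from controls in most replicates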;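 also: slope of initial-normalized fluorescence between seconds 10 and 20 after thallium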
HEK counter2 – parental HEK flux effect, counter-screen 2. shares compounds with Cl transport mod. HEK293 parental, thallium flux FluoZin-2 fluorescence slope. thallium flux slope at 10 µM. 3,700 compounds, 33% hits;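 active = thallium flux slope above the same plate's solvent-control mean plus 3 SD in both duplicate wells; inconclusive = duplicate wells that disagreed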;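 also: run without ouabain in cells lacking the KCC2 cotransporter; slope of fluorescence scaled to its starting value between 10 and 20 s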
An asterisk follows results filed as active; ? = inconclusive; . = no result given. An excerpt weighted towards active compounds, which were near 3.4% of everything screened.

SMILES | MDM2 E3 inh | Cl transport mod | PKD1 kinase inh | p97 inhibitor | ROMK mod | DTT redox prof | KCC2 secondary | KCC2 bumet counter | KCC2 sec2 | HEK293 Tl flux | KCC2 ouabain | HEK counter2
N#Cc1cn(CC(=O)NCC2CCCO2)c2ccccc12 (centres undefined) | -23.0 | 1.16 | -1.7 | 4.5 | . | 2.8 | . | . | . | . | . | .
O=C(Nc1ccc(F)cc1)c1ccc(CSc2ccccc2)o1 | -2.6 | -3.4* | -2.7 | -3.7 | . | 0.0 | 0.00786 | 0.00713 | 0.0337 | 0.00382 | 0.0151* | 0.0107
O=C1OC(c2ccc(O)cc2)(c2ccc(O)cc2)c2ccccc21 | . | 10.8* | -6.9 | 1.1 | . | -1.2 | 0.00569 | 0.00957* | 0.0349 | 0.00773 | 0.0248* | 0.0117
COc1ccc(C)cc1NC(=O)CSc1nnc(-c2ccco2)n1N | 12.5 | -0.103 | -1.1 | 3.0 | . | 1.9 | . | . | . | . | . | .
Cc1cccc(-c2nc(CS(=O)CC(=O)N3CCc4ccccc4C3)c(C)o2)c1 (centres undefined) | -2.7 | . | -15.2 | -3.2 | . | -0.2 | 0.00737 | 0.00533 | ? | 0.007 | ? | 0.0104
COc1cc(/C=C(\C#N)C(=O)NCc2ccccc2)ccc1OCc1ccc(C(=O)O)cc1 | -13.1 | -4.14* | . | 2.3 | . | . | 0.00869 | 0.00875* | 0.034 | 0.00845 | ? | 0.0112
Cn1nc(CC(=O)NC2CCCCC2)c2ccccc2c1=O | 2.8 | 0.885 | -9.3 | 5.4 | . | -3.8 | . | . | . | . | . | .
CCCCOC(=O)CCN1C(=O)/C(=C2\SC(=S)N(CCC(=O)OCCCC)C2=O)SC1=S | -2.5 | 0.495 | -1.4 | 3.3 | . | 3.4 | . | . | . | . | . | .
Cc1ccc2cccc(OCC(=O)Nc3ccc4c(c3)OCO4)c2n1 | 4.8 | -5.94* | -0.3 | -4.4 | -0.692 | -0.9 | ? | 0.00597 | 0.0288 | 0.00624 | 0.0139* | 0.0101
COc1ccc(NC(=O)C(=O)N/N=C/c2cccnc2)c(OC)c1 | -7.5 | 7.75* | 2.4 | 3.8 | 0.32 | -3.9 | 0.00582 | ? | 0.0299 | 0.00861 | 0.0205 | 0.0117
NC(=O)C1CCN(C(=O)CN2CCCc3ccccc32)CC1 | -13.6 | 1.41 | -1.0 | 0.8 | . | 3.0 | . | . | . | . | . | .
CCC(C)NC(=O)CSc1nc(-c2cccs2)cc(C(F)(F)F)n1 (centres undefined) | -0.3 | 2.86* | -11.5 | 3.1 | -0.481 | -1.5 | 0.0058 | 0.00441 | 0.0301 | 0.00745 | 0.0192 | 0.0104
c1ccc2c(CCNc3ncnc4nc[nH]c34)cccc2c1 | -22.2 | -3.21* | 0.3 | 3.2 | -1.59 | 0.6 | 0.0085 | 0.0041 | 0.0348 | 0.00765 | 0.0167* | 0.0106
Cc1ccc(NC(=O)NC(=O)COc2ccc(Cl)cc2Cl)c(C)c1 | -17.6 | 0.831 | -2.0 | -5.3 | . | 0.4 | . | . | . | . | . | .
Cn1c(=O)c2c(nc(N3CCN(c4ccccn4)CC3)n2Cc2ccccc2Cl)n(C)c1=O | 2.6 | . | -2.8 | 1.0 | 1.04 | -7.4 | . | . | . | . | . | .
CCOC(=O)C1=C(O)/C(=C/c2ccc(CNC(=O)C(=O)Nc3ccc(C)cc3)o2)N=C1C | 1.2 | -0.824 | 0.2 | 4.9 | -2.08 | 0.5 | . | . | . | . | . | .
